Source: ChEMBL document CHEMBL1142666, “Novel [2',5'-bis-O-(tert-butyldimethylsilyl)-beta-D-ribofuranosyl]- 3'-spiro-5''-(4''-amino-1'',2''-oxathiole-2'',2" -dioxide) derivatives with anti-HIV-1 and anti-human-cytomegalovirus activity” (J Med Chem, 2005)

What follows are compounds tested on MT4 (assay: Cytostatic concentration required to inhibit MT-4 cell proliferation). Conditions: Homo sapiens.
Assay type: functional
In short: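 Mock-infected MT-4 cells (3 × 10^5/mL) incubated with compound dilutions for 5 days. Viable cells counted by trypan blue exclusion. CC50 = concentration reducing viable MT-4 cell number by 50%.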

| Compound | CC50 [µM] |
| --- | --- |
| Cc1cn([C@@H]2O[C@H](CO[Si](C)(C)C(C)(C)C)[C@@]3(OS(=O)(=O)C=C3NCC(=O)O)[C@H]2O[Si](C)(C)C(C)(C)C)c(=O)n(C)c1=O | 30 |
| COC(=O)C(=O)NC1=CS(=O)(=O)O[C@@]12[C@@H](CO[Si](C)(C)C(C)(C)C)O[C@@H](n1cc(C)c(=O)n(C)c1=O)[C@@H]2O[Si](C)(C)C(C)(C)C | 10.3 |
| COC(=O)CNC1=CS(=O)(=O)O[C@@]12[C@@H](CO[Si](C)(C)C(C)(C)C)O[C@@H](n1cc(C)c(=O)n(C)c1=O)[C@@H]2O[Si](C)(C)C(C)(C)C | 105 |
| CC(=O)NC1=CS(=O)(=O)O[C@@]12[C@@H](CO[Si](C)(C)C(C)(C)C)O[C@@H](n1cc(C)c(=O)n(C)c1=O)[C@@H]2O[Si](C)(C)C(C)(C)C | 10.7 |

The compounds below were run on CCRF-CEM (assay: Effective concentration required to inhibit HIV-2 ROD in CEM cell culture). Conditions: Homo sapiens.
Assay type: functional, cell-based
In short: (§1)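 CEM cells (4 × 10^5/mL) infected at ~100 CCID50/mL and mixed with compound dilutions. Giant cell formation scored microscopically at day 4. EC50 = concentration inhibiting virus-induced cytopathicity by 50%.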

| Compound | EC50 [µM] |
| --- | --- |
| Cc1cn([C@@H]2O[C@H](CO[Si](C)(C)C(C)(C)C)[C@@]3(OS(=O)(=O)C=C3NCC(=O)O)[C@H]2O[Si](C)(C)C(C)(C)C)c(=O)n(C)c1=O | > 10 |
| COC(=O)C(=O)NC1=CS(=O)(=O)O[C@@]12[C@@H](CO[Si](C)(C)C(C)(C)C)O[C@@H](n1cc(C)c(=O)n(C)c1=O)[C@@H]2O[Si](C)(C)C(C)(C)C | > 4 |
| COC(=O)CNC1=CS(=O)(=O)O[C@@]12[C@@H](CO[Si](C)(C)C(C)(C)C)O[C@@H](n1cc(C)c(=O)n(C)c1=O)[C@@H]2O[Si](C)(C)C(C)(C)C | > 125 |
| CC(=O)NC1=CS(=O)(=O)O[C@@]12[C@@H](CO[Si](C)(C)C(C)(C)C)O[C@@H](n1cc(C)c(=O)n(C)c1=O)[C@@H]2O[Si](C)(C)C(C)(C)C | > 25 |

These compounds were tested on HEL (assay: Minimal cytotoxic concentration required to cause microscopically visible alteration of cell morphology in HEL Cells). Conditions: Homo sapiens.
Assay type: functional
In short: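 Uninfected HEL cells exposed to compound. Minimum cytotoxic concentration is the lowest level giving a microscopically detectable change in cell morphology.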

| Compound | MCC [µM] |
| --- | --- |
| Cc1cn([C@@H]2O[C@H](CO[Si](C)(C)C(C)(C)C)[C@@]3(OS(=O)(=O)C=C3NCC(=O)O)[C@H]2O[Si](C)(C)C(C)(C)C)c(=O)n(C)c1=O | 300 |
| COC(=O)C(=O)NC1=CS(=O)(=O)O[C@@]12[C@@H](CO[Si](C)(C)C(C)(C)C)O[C@@H](n1cc(C)c(=O)n(C)c1=O)[C@@H]2O[Si](C)(C)C(C)(C)C | > 400 |
| COC(=O)CNC1=CS(=O)(=O)O[C@@]12[C@@H](CO[Si](C)(C)C(C)(C)C)O[C@@H](n1cc(C)c(=O)n(C)c1=O)[C@@H]2O[Si](C)(C)C(C)(C)C | ≥ 400 |
| CC(=O)NC1=CS(=O)(=O)O[C@@]12[C@@H](CO[Si](C)(C)C(C)(C)C)O[C@@H](n1cc(C)c(=O)n(C)c1=O)[C@@H]2O[Si](C)(C)C(C)(C)C | ≥ 80 |

What follows are compounds tested on CCRF-CEM (assay: Effective concentration required to inhibit HIV-1 IIIB in CEM cell culture). Conditions: Homo sapiens.
Assay type: functional, cell-based
In short: as §1

| Compound | EC50 [µM] |
| --- | --- |
| Cc1cn([C@@H]2O[C@H](CO[Si](C)(C)C(C)(C)C)[C@@]3(OS(=O)(=O)C=C3NCC(=O)O)[C@H]2O[Si](C)(C)C(C)(C)C)c(=O)n(C)c1=O | > 10 |
| COC(=O)C(=O)NC1=CS(=O)(=O)O[C@@]12[C@@H](CO[Si](C)(C)C(C)(C)C)O[C@@H](n1cc(C)c(=O)n(C)c1=O)[C@@H]2O[Si](C)(C)C(C)(C)C | 0.06 |
| COC(=O)CNC1=CS(=O)(=O)O[C@@]12[C@@H](CO[Si](C)(C)C(C)(C)C)O[C@@H](n1cc(C)c(=O)n(C)c1=O)[C@@H]2O[Si](C)(C)C(C)(C)C | 0.6 |
| CC(=O)NC1=CS(=O)(=O)O[C@@]12[C@@H](CO[Si](C)(C)C(C)(C)C)O[C@@H](n1cc(C)c(=O)n(C)c1=O)[C@@H]2O[Si](C)(C)C(C)(C)C | > 25 |

Each compound was assayed on HEL (assay: Cytostatic concentration required to inhibit HEL cell proliferation). Conditions: Homo sapiens.
Assay type: functional
In short: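 HEL fibroblasts seeded at 5 × 10^3 cells/well and grown 24 h, then given compound in duplicate. After 3 days at 37 °C in 5% CO2, cell number read on a Coulter counter. CC50 = concentration reducing cell growth by 50%.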

| Compound | CC50 [µM] |
| --- | --- |
| Cc1cn([C@@H]2O[C@H](CO[Si](C)(C)C(C)(C)C)[C@@]3(OS(=O)(=O)C=C3NCC(=O)O)[C@H]2O[Si](C)(C)C(C)(C)C)c(=O)n(C)c1=O | 136 |
| COC(=O)C(=O)NC1=CS(=O)(=O)O[C@@]12[C@@H](CO[Si](C)(C)C(C)(C)C)O[C@@H](n1cc(C)c(=O)n(C)c1=O)[C@@H]2O[Si](C)(C)C(C)(C)C | > 200 |
| COC(=O)CNC1=CS(=O)(=O)O[C@@]12[C@@H](CO[Si](C)(C)C(C)(C)C)O[C@@H](n1cc(C)c(=O)n(C)c1=O)[C@@H]2O[Si](C)(C)C(C)(C)C | 160 |
| CC(=O)NC1=CS(=O)(=O)O[C@@]12[C@@H](CO[Si](C)(C)C(C)(C)C)O[C@@H](n1cc(C)c(=O)n(C)c1=O)[C@@H]2O[Si](C)(C)C(C)(C)C | > 200 |

What follows are compounds tested on CCRF-CEM (assay: Cytostatic concentration required to inhibit CEM cell proliferation). Conditions: Homo sapiens.
Assay type: functional
In short: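 CEM cells, mock-infected, grown with serial compound dilutions for 4 days. CC50 taken as the concentration that inhibits CEM cell proliferation by 50%.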

| Compound | CC50 [µM] |
| --- | --- |
| Cc1cn([C@@H]2O[C@H](CO[Si](C)(C)C(C)(C)C)[C@@]3(OS(=O)(=O)C=C3NCC(=O)O)[C@H]2O[Si](C)(C)C(C)(C)C)c(=O)n(C)c1=O | 65 |
| COC(=O)C(=O)NC1=CS(=O)(=O)O[C@@]12[C@@H](CO[Si](C)(C)C(C)(C)C)O[C@@H](n1cc(C)c(=O)n(C)c1=O)[C@@H]2O[Si](C)(C)C(C)(C)C | 5.57 |
| COC(=O)CNC1=CS(=O)(=O)O[C@@]12[C@@H](CO[Si](C)(C)C(C)(C)C)O[C@@H](n1cc(C)c(=O)n(C)c1=O)[C@@H]2O[Si](C)(C)C(C)(C)C | 96 |
| CC(=O)NC1=CS(=O)(=O)O[C@@]12[C@@H](CO[Si](C)(C)C(C)(C)C)O[C@@H](n1cc(C)c(=O)n(C)c1=O)[C@@H]2O[Si](C)(C)C(C)(C)C | 25.7 |

Each compound was assayed on MT4 (assay: Effective concentration required to inhibit HIV-1 IIIB in MT-4 cell culture). Conditions: Homo sapiens.
Assay type: functional, cell-based
In short: (§2)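 MT-4 cells (3 × 10^5/mL) infected at ~100 CCID50/mL and mixed with compound dilutions. Cytopathicity read by trypan blue exclusion at day 5. EC50 = concentration giving 50% protection against virus-induced loss of viability.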

| Compound | EC50 [µM] |
| --- | --- |
| Cc1cn([C@@H]2O[C@H](CO[Si](C)(C)C(C)(C)C)[C@@]3(OS(=O)(=O)C=C3NCC(=O)O)[C@H]2O[Si](C)(C)C(C)(C)C)c(=O)n(C)c1=O | > 10 |
| COC(=O)C(=O)NC1=CS(=O)(=O)O[C@@]12[C@@H](CO[Si](C)(C)C(C)(C)C)O[C@@H](n1cc(C)c(=O)n(C)c1=O)[C@@H]2O[Si](C)(C)C(C)(C)C | 0.08 |
| COC(=O)CNC1=CS(=O)(=O)O[C@@]12[C@@H](CO[Si](C)(C)C(C)(C)C)O[C@@H](n1cc(C)c(=O)n(C)c1=O)[C@@H]2O[Si](C)(C)C(C)(C)C | 1.61 |
| CC(=O)NC1=CS(=O)(=O)O[C@@]12[C@@H](CO[Si](C)(C)C(C)(C)C)O[C@@H](n1cc(C)c(=O)n(C)c1=O)[C@@H]2O[Si](C)(C)C(C)(C)C | > 5 |

These compounds were tested on MT4 (assay: Effective concentration required to inhibit HIV-2 ROD in MT-4 cell culture). Conditions: Homo sapiens.
Assay type: functional, cell-based
In short: as §2

| Compound | EC50 [µM] |
| --- | --- |
| Cc1cn([C@@H]2O[C@H](CO[Si](C)(C)C(C)(C)C)[C@@]3(OS(=O)(=O)C=C3NCC(=O)O)[C@H]2O[Si](C)(C)C(C)(C)C)c(=O)n(C)c1=O | > 10 |
| COC(=O)C(=O)NC1=CS(=O)(=O)O[C@@]12[C@@H](CO[Si](C)(C)C(C)(C)C)O[C@@H](n1cc(C)c(=O)n(C)c1=O)[C@@H]2O[Si](C)(C)C(C)(C)C | > 4 |
| COC(=O)CNC1=CS(=O)(=O)O[C@@]12[C@@H](CO[Si](C)(C)C(C)(C)C)O[C@@H](n1cc(C)c(=O)n(C)c1=O)[C@@H]2O[Si](C)(C)C(C)(C)C | > 125 |
| CC(=O)NC1=CS(=O)(=O)O[C@@]12[C@@H](CO[Si](C)(C)C(C)(C)C)O[C@@H](n1cc(C)c(=O)n(C)c1=O)[C@@H]2O[Si](C)(C)C(C)(C)C | > 5 |

These compounds were tested on HEL (assay: Effective concentration required to inhibit HCMV Davis in HEL Cells). Conditions: Homo sapiens.
Assay type: functional, cell-based
In short: (§3)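 Confluent HEL cells infected with HCMV at 100 PFU/well. After 1-2 h, residual virus removed and MEM with 2% inactivated FCS added, with compound in duplicate at 5-fold dilution steps. After 7 days at 37 °C in 5% CO2, cells fixed with ethanol and Giemsa-stained; plaques or CPE scored microscopically. IC50 interpolated graphically; mean of two independent experiments.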

| Compound | EC50 [µM] |
| --- | --- |
| Cc1cn([C@@H]2O[C@H](CO[Si](C)(C)C(C)(C)C)[C@@]3(OS(=O)(=O)C=C3NCC(=O)O)[C@H]2O[Si](C)(C)C(C)(C)C)c(=O)n(C)c1=O | 32 |
| COC(=O)C(=O)NC1=CS(=O)(=O)O[C@@]12[C@@H](CO[Si](C)(C)C(C)(C)C)O[C@@H](n1cc(C)c(=O)n(C)c1=O)[C@@H]2O[Si](C)(C)C(C)(C)C | 179 |
| COC(=O)CNC1=CS(=O)(=O)O[C@@]12[C@@H](CO[Si](C)(C)C(C)(C)C)O[C@@H](n1cc(C)c(=O)n(C)c1=O)[C@@H]2O[Si](C)(C)C(C)(C)C | > 400 |
| CC(=O)NC1=CS(=O)(=O)O[C@@]12[C@@H](CO[Si](C)(C)C(C)(C)C)O[C@@H](n1cc(C)c(=O)n(C)c1=O)[C@@H]2O[Si](C)(C)C(C)(C)C | > 16 |

What follows are compounds tested on HEL (assay: Effective concentration required to inhibit HCMV AD-169 in HEL Cells). Conditions: Homo sapiens.
Assay type: functional, cell-based
In short: as §3

| Compound | EC50 [µM] |
| --- | --- |
| Cc1cn([C@@H]2O[C@H](CO[Si](C)(C)C(C)(C)C)[C@@]3(OS(=O)(=O)C=C3NCC(=O)O)[C@H]2O[Si](C)(C)C(C)(C)C)c(=O)n(C)c1=O | ≥ 50 |
| COC(=O)C(=O)NC1=CS(=O)(=O)O[C@@]12[C@@H](CO[Si](C)(C)C(C)(C)C)O[C@@H](n1cc(C)c(=O)n(C)c1=O)[C@@H]2O[Si](C)(C)C(C)(C)C | 253 |
| COC(=O)CNC1=CS(=O)(=O)O[C@@]12[C@@H](CO[Si](C)(C)C(C)(C)C)O[C@@H](n1cc(C)c(=O)n(C)c1=O)[C@@H]2O[Si](C)(C)C(C)(C)C | > 400 |
| CC(=O)NC1=CS(=O)(=O)O[C@@]12[C@@H](CO[Si](C)(C)C(C)(C)C)O[C@@H](n1cc(C)c(=O)n(C)c1=O)[C@@H]2O[Si](C)(C)C(C)(C)C | 40 |
